IMP-1 inhibitor: IMP-1 metallo-beta-lactamase inhibitors, primary screen, biochemical, epi-absorbance readout, Pseudomonas aeruginosa enzyme | metallo-beta-lactamase IMP-1 (Pseudomonas aeruginosa) | hit rate 0.45% among 290,000 | AID 1556, 2009 | purified IMP-1, nitrocefin hydrolysis, epi-absorbance fluorescence | inhibition, % at 5.6 µM;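 active = inhibition above the mean plus 3 SD of all compounds in the same screening run, cut at about 4.5% in these data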;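 also: 0% = IMP-1 with DMSO and 100% = DMSO wells lacking enzyme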
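System: Purified IMP-1 | Read-out basis: Percent enzyme inhibition | Controls: IMP-1 with DMSO as 0%, enzyme-free DMSO as 100% | Replicates: One well per compound | Doses: 5.6 µM nominal single concentration | Detection: Epi-absorbance fluorescence, 480 nm excitation, 530 nm emission | Incubation: 25 °C, 15 min preincubation, 25 min reaction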
VIM-2 inhibitor: VIM-2 metallo-beta-lactamase inhibitors, primary screen, biochemical, epi-absorbance readout, Pseudomonas aeruginosa enzyme | purified VIM-2, nitrocefin hydrolysis, epi-absorbance fluorescence | inhibition, % at 5.6 µM | hit rate 0.89% among 290,000;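 active = inhibition above the mean of all tested compounds plus 3 SD, cutoff set per screening run, cut at about 7.5% in these data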;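 also: red hydrolysis product quenches plate fluorescence so inhibitors raise well fluorescence; 0% = enzyme with DMSO and 100% = DMSO without enzyme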
core dimer inh: inhibitors of HCV core protein dimerization, primary screen, biochemical, TR-FRET, high-throughput | TR-FRET GST/Flag-core106 dimerization, 1536-well | inhibition, % at 5 µM | hit rate 0.33% among 300,000 | AID 1899, 2009;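 active = inhibition above the mean of all tested compounds plus 3 SD, set per screening campaign, cut at about 45% in these data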
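Material: GST/Flag-tagged HCV core106 proteins. Incubation: 4 h, 22.5 °C incubation. Read-out basis: inhibition (%) from 671 over 617 nm ratio. Measured by: TR-FRET, excitation 340 nm, emission 617 and 671 nm.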
NadD block: inhibitors of S. aureus NadD, primary screen, biochemical, colorimetric, uHTS. Nicotinate-nucleotide adenylyltransferase NadD (Staphylococcus aureus N315). purified NadD enzyme, colorimetric absorbance read-out. inhibition, % at 20 µM. hit rate 0.78% among 360,000; in the data active = inhibition above about 26%
Starred values were filed as active, the others as inactive. Only some compounds are listed: those with a hit (about 1.9% of all), similar ones and a draw of the others.

Results for COC(=O)c1ccc(CN2C(=O)NC(Cc3c[nH]c4ccccc34)C2=O)cc1 (stereo not drawn) ?
IMP-1 inhibitor: -1; VIM-2 inhibitor: -3; core dimer inh: -4; NadD block: -2

What do the screens show for `O=C(Nc1ccc2c(c1)CCC2)Nc1ccccc1F`?
IMP-1 inhibitor: -1; VIM-2 inhibitor: -3; core dimer inh: 7; NadD block: -4

Results for COc1ccc(NC(=O)c2oc3ccccc3c2NC(=O)C2CC2)cc1OC ?
IMP-1 inhibitor: 0; VIM-2 inhibitor: 9.0*; core dimer inh: -21; NadD block: -6

How did O=c1c2[nH]c3ccc(F)cc3c2ncn1CCCn1ccnc1 do in these assays?
IMP-1 inhibitor: 0; VIM-2 inhibitor: 8.0*; core dimer inh: 2; NadD block: -3

What do the screens show for `Cc1cccc(NC(=O)CCNC(=O)c2ccc(Br)cc2)c1`?
IMP-1 inhibitor: -2; VIM-2 inhibitor: -2; core dimer inh: -1; NadD block: -3

Results for O=C(O)c1cc(O)c2c(c1)C(=O)c1cccc(O)c1C2=O ?
IMP-1 inhibitor: 4.6*; VIM-2 inhibitor: 7; core dimer inh: -3; NadD block: 1

How did CCOc1ccc(C(=O)Nc2cc(-c3nc4ccccc4[nH]3)ccc2C)cc1[N+](=O)[O-] do in these assays?
IMP-1 inhibitor: -2; VIM-2 inhibitor: -7; core dimer inh: 7; NadD block: 12

How did Cn1cc(/C=C2\SC(=S)N(NC(=O)c3ccccc3Cl)C2=O)c2ccccc21 do in these assays?
IMP-1 inhibitor: -3; VIM-2 inhibitor: -3; core dimer inh: -12; NadD block: 40*

How did N#CCc1nnc2n1-c1ccccc1CCC2 do in these assays?
IMP-1 inhibitor: 12*; VIM-2 inhibitor: -2; core dimer inh: 4; NadD block: -4

What do the screens show for `O=C(NCc1ccco1)C12CN(Cc3ccccc3)CC1C(c1ccc([N+](=O)[O-])cc1)=NO2` (stereo not drawn)?
IMP-1 inhibitor: -2; VIM-2 inhibitor: -2; core dimer inh: 16; NadD block: 7

How did CCOc1ccc(/C=N/NC(=O)c2cccc3ccccc23)c(OCC)c1 do in these assays?
IMP-1 inhibitor: -2; VIM-2 inhibitor: -1; NadD block: 8

How did O=C(N/N=C/c1ccccc1Br)c1cccc(S(=O)(=O)N2CCOCC2)c1 do in these assays?
NadD block: 14

What do the screens show for `CCOC(=O)[C@H]1[C@H]2COc3ccc(OC)cc3[C@@H]2N2C(=O)CN(Cc3ccc(OC)cc3)C(=O)[C@@]12C`?
NadD block: -5

How did COc1cc(/C=C2/C(=O)NN(c3ccc(Cl)cc3)C2=O)cc(Br)c1O do in these assays?
IMP-1 inhibitor: 9.7*; VIM-2 inhibitor: -4; core dimer inh: -6; NadD block: -3

Results for CC1CN(S(=O)(=O)c2cccc(C(=O)OCC(=O)N3CCCCCC3)c2)CC(C)O1 (stereo not drawn) ?
NadD block: -2

How did OCCN=Cc1c(O)[nH]c2ccccc12 do in these assays?
IMP-1 inhibitor: -3; VIM-2 inhibitor: -3; core dimer inh: -9; NadD block: 2

What do the screens show for `Cc1sccc1C1C(C#N)=C(N)SC(N)=C1C#N`?
IMP-1 inhibitor: -2; VIM-2 inhibitor: -1; core dimer inh: 60*

What do the screens show for `Cc1ccccc1C(=O)NC1CCN(C(=O)N(c2ccccc2)c2ccccc2)CC1`?
IMP-1 inhibitor: 4.6*; VIM-2 inhibitor: 0; core dimer inh: 1; NadD block: 0

Results for CC(=O)Nc1ccc2c(CSc3nncs3)cc(=O)oc2c1 ?
IMP-1 inhibitor: 5.4*; VIM-2 inhibitor: 3; core dimer inh: -1; NadD block: -1

How did CCN(c1ccccc1)S(=O)(=O)c1ccc(OC)c(NC(=O)COc2ccc(C(C)=O)cc2)c1 do in these assays?
core dimer inh: 7; NadD block: -3

How did CCCCN(CC)CCNC(=O)c1ccc2c(Cl)c3c(nc2c1)CCC3 do in these assays?
IMP-1 inhibitor: -3; VIM-2 inhibitor: 6; core dimer inh: -21; NadD block: -11

Results for CCC1=Nc2ccccc2-c2nnc(SC)nc2O1 ?
IMP-1 inhibitor: -2; VIM-2 inhibitor: 10*; core dimer inh: 1; NadD block: -5

What do the screens show for `O=C(Nc1ccccc1)C1Cc2ccccc2CN1C(=O)c1ccco1` (stereo not drawn)?
IMP-1 inhibitor: -1; VIM-2 inhibitor: 2; core dimer inh: 59*; NadD block: 5

Results for COc1cccc(C(=O)Nc2nc(-c3ccc(S(=O)(=O)N4CCOCC4)cc3)cs2)c1 ?
IMP-1 inhibitor: -5; VIM-2 inhibitor: -1; core dimer inh: -17; NadD block: -1

How did O=C(N/N=C/c1cc([N+](=O)[O-])ccc1O)c1cccc(NC(=O)c2cccc(Cl)c2)c1 do in these assays?
IMP-1 inhibitor: -2; VIM-2 inhibitor: -2; core dimer inh: 7; NadD block: 63*

What do the screens show for `O=C(COc1ccc2c3c(c(=O)oc2c1)CCC3)NCCCN1CCCC1=O`?
IMP-1 inhibitor: 0; VIM-2 inhibitor: 11*; core dimer inh: 6; NadD block: -1

How did CCCCN(C)CCNC(=O)c1cc2c(-c3cccc(OC)c3)nn(C)c2s1 do in these assays?
IMP-1 inhibitor: -3; VIM-2 inhibitor: 10*; core dimer inh: 3; NadD block: -13

What do the screens show for `O=C(CN1CCCCC1)Nc1ccc(S(=O)(=O)c2ccc(NC(=O)CN3CCCCC3)cc2)cc1`?
NadD block: -4

What do the screens show for `CC(C)C[C@H]1CNC(=S)N1C[C@H]1CCCN1C[C@H](Cc1ccc(O)cc1)N1C[C@H](Cc2ccccc2)N(CC2CCCCC2)C1=S`?
NadD block: 9

What do the screens show for `CC(C)c1ccc(CNC(=O)C(=O)NCCCn2ccnc2)cc1`?
IMP-1 inhibitor: 30*; VIM-2 inhibitor: -1; core dimer inh: -3; NadD block: -5

What do the screens show for `CC(=O)C(C)Oc1ccc2c3c(c(=O)oc2c1C)CCCC3` (stereo not drawn)?
IMP-1 inhibitor: -5; VIM-2 inhibitor: 10*; core dimer inh: 5; NadD block: -1

Results for O=C(COc1ccc2c3c(c(=O)oc2c1)CCCC3)NCc1ccccn1 ?
IMP-1 inhibitor: -2; VIM-2 inhibitor: 7.8*; core dimer inh: -3; NadD block: 5

Results for CCOC(=O)[C@@H]1[C@H]2COc3ccccc3[C@@H]2N2C(=O)N(c3cccc(Cl)c3)C(=O)[C@@]12C ?
IMP-1 inhibitor: -1; VIM-2 inhibitor: 0; core dimer inh: -3; NadD block: -9

Results for O=C(CSc1nnc(NC(=O)c2ccc(F)cc2)s1)NCc1ccco1 ?
IMP-1 inhibitor: -1; VIM-2 inhibitor: 12*; core dimer inh: 1; NadD block: 1

How did Cc1cc(C)c(C#N)c(SCC(=O)Nc2c(C)n(C)n(-c3ccccc3)c2=O)n1 do in these assays?
NadD block: -2

High-throughput results as filed in PubChem.
